Legend:
[1] = Tissue chip liver compartment: viability of HepG2/C3A cells in collagen; assay type: cell-based, human; settings: human
How it was run: (§1)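 Tumour compartment: MDA-MB-231 spheroids (10 × 10^3 cells, formed 4 days before seeding) in 3.5 mg mL−1 collagen. Liver (HepG2/C3A) and stroma (HS-5) compartments: 15 × 10^3 single cells in the same collagen. Medium 1:1 EMEM:DMEM under rocker-driven gravity flow. Test compound medium from day 1, replenished every 2 days, 5 days total. Four concentrations including control, 2–4 replicates; single-dose runs at 50 μM. PrestoBlue 15% v/v, 1 h, ex 560/em 590 nm; AUC computed.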

[2] = Tissue chip bone marrow stroma compartment: viability of HS-5 cells in collagen; assay type: cell-based, human; parameters: AUC HS-5: unit not given beside the values; settings: human
How it was run: as §1

[3] = test system: MDA-MB-231, HepG2/C3A and HS-5 cells; test: Tissue chip dose response, summary across all three compartments; assay type: cell-based; settings: Homo sapiens, read-out: IC50 values across all compartments
How it was run: as §1

HepG2/C3A liver cells = test: Tissue chip liver compartment: viability of HepG2/C3A cells in collagen; assay type: cell-based, human; settings: for IC50: Homo sapiens, HepG2/C3A, read-out: IC50 HepG2/C3A; for AUC HepG2/C3A: area under the dose-response curve, tissue chip, liver compartment
How it was run: as §1

[4] = test system: HS-5 bone marrow stromal cells; test: Tissue chip bone marrow stroma compartment: viability of HS-5 cells in collagen; assay type: cell-based, human; parameters: AUC HS-5: unit not given beside the values; settings: for IC50: Homo sapiens, HS5, read-out: IC50 HS-5; for AUC HS-5: area under the dose-response curve, tissue chip, bone marrow stroma compartment
How it was run: as §1

[5] = test system: MDA-MB-231 breast cancer cells; assay type: cell-based, human; settings: for IC50: Homo sapiens, MDA-MB-231, read-out: IC50 MDA-MB-231; for AUC MDA-MB-231: area under the dose-response curve, tissue chip, tumor compartment
How it was run: as §1

| SMILES | viability at 5 days, 50 μM [1] | viability at 5 days, 50 μM [2] | IC50 [3] | IC50 (HepG2/C3A liver cells) | AUC HepG2/C3A (HepG2/C3A liver cells) | IC50 [4] | AUC HS-5 [4] | IC50 [5] | AUC MDA-MB-231 [5] |
| --- | --- | --- | --- | --- | --- | --- | --- | --- | --- |
| O=c1[nH]cc(F)c(=O)[nH]1 [5-FU, 5-fluorouracil] | 20% | 24% | 1 to 10 µM | – | – | – | – | – | – |
| COc1cccc2c1C(=O)c1c(O)c3c(c(O)c1C2=O)C[C@@](O)(C(=O)CO)C[C@@H]3O[C@H]1C[C@H](N)[C@H](O)[C@H](C)O1 [Doxorubicin, doxorubicin] | – | – | – | 231 nM | 0.72 | 4.6 nM | 0.45 | 5.5 nM | 0.47 |
| CC(=O)Nc1cccc(-n2c(=O)n(C3CC3)c(=O)c3c(Nc4ccc(I)cc4F)n(C)c(=O)c(C)c32)c1 [Trametinib, trametinib] | – | – | – | 12.2 nM | 0.75 | > 1000 nM | 0.98 | 0.06 nM | 0.63 |
